# Measured values pooled from the literature.
# Compare with care: the assays were run in different laboratories.
# CDK18 with cyclin Y: Cyclin-dependent kinase 18, with cyclin Y (CDK18, Homo sapiens, UniProt Q07002)
# CDK18: Cyclin-dependent kinase 18 (CDK18, Homo sapiens, UniProt Q07002)
SMILES,target,effect on,action,technique,concentration,measurement,result
COc1ccc2oc(-c3ccc4nc(N)oc4c3)c/c(=N\c3ccccc3NC(=O)CCN)c2c1,CDK18 with cyclin Y,binding,,,1 µM,remaining binding,108%
C=CC(=O)N1CCC[C@@H](n2nc(-c3ccc(Oc4ccccc4)cc3)c3c(N)ncnc32)C1,CDK18,enzyme activity,inhibitor,,1 µM,inhibition,3%
COc1ccc2[nH]c3c4[nH]c5ccc(OC)cc5c4c4c(c3c2c1)C(=O)NC4=O,CDK18,binding,,,1 µM,remaining binding,80%
C=CC(=O)N1CCC([C@@H]2CCNc3c(C(N)=O)c(-c4ccc(Oc5ccccc5)cc4)nn32)CC1,CDK18,enzyme activity,inhibitor,,1 µM,inhibition,9%
C1=C/COCc2cc(ccc2OCCN2CCCC2)Nc2nccc(n2)-c2cccc(c2)COC/1,CDK18,binding,,,0.1 µM,remaining binding,92%
CC(C)S(=O)(=O)c1ccc2nccc(Nc3ccc4sc(C5CCCC5)nc4c3)c2c1,CDK18 with cyclin Y,enzyme activity,inhibitor,,1 µM,activity vs control,104%
CCCCC(=O)Nc1ccc(-c2ccc3ncn(CCC)c(=O)c3c2)cn1,CDK18,binding,,competition with immobilised ligand,0.5 µM,remaining binding,100%
Cc1ccc(NC(=O)c2ccnc(C(F)(F)F)c2)cc1-c1cc(OCCO)nc(N2CCOCC2)c1,CDK18,binding,,,1 µM,remaining binding,100%
